Experimental data taken from ChEMBL document CHEMBL1148507, “Discovery of a novel, orally active, small molecule gonadotropin-releasing hormone (GnRH) receptor antagonist” (J Med Chem, 2006).

Tests used:
[1] = target: Sodium-dependent dopamine transporter (Homo sapiens, UniProt Q01959); test: Binding affinity to human DA transporter
How it was run: (§1)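 Selectivity panel of 54 assays (ion channels, GPCRs, monoamine transporters) run at Cerep; Ki determined for hits at 10 µM; human isoform where marked.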

Histamine H2 receptor = Histamine H2 receptor (Homo sapiens, UniProt P25021); test: Binding affinity to H2 receptor; how it was run: as §1
Histamine H2 receptor, sequence (P25021 whole entry): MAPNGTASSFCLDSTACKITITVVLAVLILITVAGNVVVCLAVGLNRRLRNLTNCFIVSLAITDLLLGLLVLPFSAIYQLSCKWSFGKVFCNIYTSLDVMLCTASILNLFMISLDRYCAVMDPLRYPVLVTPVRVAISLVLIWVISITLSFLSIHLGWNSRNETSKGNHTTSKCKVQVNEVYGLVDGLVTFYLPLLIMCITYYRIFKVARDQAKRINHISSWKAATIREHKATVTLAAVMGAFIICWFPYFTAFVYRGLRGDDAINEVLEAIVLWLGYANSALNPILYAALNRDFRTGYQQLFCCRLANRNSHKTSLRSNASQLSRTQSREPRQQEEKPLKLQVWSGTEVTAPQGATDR

D(4) dopamine receptor = D(4) dopamine receptor (Homo sapiens, UniProt P21917); test: Binding affinity to human D4.4 receptor; how it was run: as §1
[2] = target: T1, Voltage-gated L-type calcium channel (Homo sapiens, UniProt Q13936+Q13698+Q01668+O60840); test: Binding affinity to L type calcium channel; format: protein assay; how it was run: as §1
[3] = target: Type-1 angiotensin II receptor (Homo sapiens, UniProt P30556); test: Binding affinity to human AT1 receptor; how it was run: as §1
[4] = target: T1, Voltage-gated L-type calcium channel; test: Binding affinity to diltiazem site of L type calcium channel; format: protein assay; how it was run: as §1
[5] = target: 5-hydroxytryptamine receptor 2C (Homo sapiens, UniProt P28335); test: Binding affinity to human 5HT2C receptor; how it was run: as §1
[6] = target: 5-hydroxytryptamine receptor 7 (Homo sapiens, UniProt P34969); test: Binding affinity to human 5HT7 receptor; how it was run: as §1
Cytochrome P450 3A4 = Cytochrome P450 3A4 (Homo sapiens, UniProt P08684); test: Inhibition of CYP3A4; format: ADME
[7] = target: Kappa-type opioid receptor (Homo sapiens, UniProt P41145); test: Binding affinity to kappa opiate receptor; how it was run: as §1
[8] = Inhibition KCl-stimulated calcium channel activity
D(3) dopamine receptor = D(3) dopamine receptor (Homo sapiens, UniProt P35462); test: Binding affinity to human D3 receptor; how it was run: as §1
D(3) dopamine receptor, sequence (P35462 whole entry): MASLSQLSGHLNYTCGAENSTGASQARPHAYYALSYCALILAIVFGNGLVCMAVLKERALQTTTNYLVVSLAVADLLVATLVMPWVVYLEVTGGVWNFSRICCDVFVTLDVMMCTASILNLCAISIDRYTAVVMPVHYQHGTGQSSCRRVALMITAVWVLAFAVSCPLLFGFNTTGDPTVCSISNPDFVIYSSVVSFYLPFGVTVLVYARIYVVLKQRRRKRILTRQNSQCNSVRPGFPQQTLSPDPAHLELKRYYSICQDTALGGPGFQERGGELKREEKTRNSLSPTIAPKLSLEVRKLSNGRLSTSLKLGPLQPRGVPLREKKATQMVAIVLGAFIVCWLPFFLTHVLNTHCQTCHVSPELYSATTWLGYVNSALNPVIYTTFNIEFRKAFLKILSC

Cytochrome P450 2C9 = Cytochrome P450 2C9 (Homo sapiens, UniProt P11712); test: Inhibition of CYP2C9; format: ADME
[9] = target: Muscarinic acetylcholine receptor M1 (Homo sapiens, UniProt P11229); test: Binding affinity to human M1 receptor; how it was run: as §1
Muscarinic acetylcholine receptor M1, sequence (P11229 whole entry): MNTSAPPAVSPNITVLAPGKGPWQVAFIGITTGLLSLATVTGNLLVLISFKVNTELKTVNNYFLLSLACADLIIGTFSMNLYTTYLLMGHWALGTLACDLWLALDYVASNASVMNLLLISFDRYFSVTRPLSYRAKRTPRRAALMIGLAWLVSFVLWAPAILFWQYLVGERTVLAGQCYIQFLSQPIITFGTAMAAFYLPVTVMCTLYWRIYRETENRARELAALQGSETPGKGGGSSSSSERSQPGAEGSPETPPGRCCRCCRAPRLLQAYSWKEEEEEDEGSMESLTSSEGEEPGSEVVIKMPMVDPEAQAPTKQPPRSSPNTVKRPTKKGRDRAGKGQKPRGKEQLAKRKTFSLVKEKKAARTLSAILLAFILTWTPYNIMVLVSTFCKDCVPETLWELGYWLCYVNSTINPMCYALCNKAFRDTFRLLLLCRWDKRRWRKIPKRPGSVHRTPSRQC

[10] = target: T2, Gonadotropin-releasing hormone receptor (Rattus norvegicus, UniProt P30969); test: Binding affinity to rat pituitary GnRH receptor
T2 sequence (P30969 whole entry): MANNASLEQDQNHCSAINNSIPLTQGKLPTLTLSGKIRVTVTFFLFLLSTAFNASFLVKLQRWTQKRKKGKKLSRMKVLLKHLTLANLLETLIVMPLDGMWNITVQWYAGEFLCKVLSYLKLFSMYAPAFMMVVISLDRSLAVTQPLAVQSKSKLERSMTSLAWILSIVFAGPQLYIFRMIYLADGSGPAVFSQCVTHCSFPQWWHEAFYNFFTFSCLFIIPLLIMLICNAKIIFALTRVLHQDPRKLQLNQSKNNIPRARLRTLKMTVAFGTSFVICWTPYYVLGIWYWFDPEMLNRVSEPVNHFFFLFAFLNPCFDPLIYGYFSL

D(1A) dopamine receptor = D(1A) dopamine receptor (Homo sapiens, UniProt P21728); test: Binding affinity to human D1 receptor; how it was run: as §1
D(1A) dopamine receptor, sequence (P21728 whole entry): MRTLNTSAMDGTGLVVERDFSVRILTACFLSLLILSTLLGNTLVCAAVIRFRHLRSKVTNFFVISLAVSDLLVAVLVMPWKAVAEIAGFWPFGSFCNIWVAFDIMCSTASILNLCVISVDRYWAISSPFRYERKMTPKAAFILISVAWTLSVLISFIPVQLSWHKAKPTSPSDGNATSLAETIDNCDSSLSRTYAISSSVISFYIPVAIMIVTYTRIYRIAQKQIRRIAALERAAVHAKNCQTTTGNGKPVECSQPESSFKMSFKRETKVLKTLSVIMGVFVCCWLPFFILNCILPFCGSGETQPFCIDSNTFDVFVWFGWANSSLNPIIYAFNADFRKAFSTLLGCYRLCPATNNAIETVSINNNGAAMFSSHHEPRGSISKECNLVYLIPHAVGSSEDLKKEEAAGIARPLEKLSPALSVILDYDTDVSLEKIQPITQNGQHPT

[11] = target: T1, Voltage-gated L-type calcium channel; test: Binding affinity to DHP site of L type calcium channel; format: protein assay; how it was run: as §1
Rattus norvegicus [12] = test: Suppression of luteinizing hormone levels to below 0.12 mIU/mL in po dosed castrated Sprague-Dawley rat; format: ADME, organism-based; details: in vivo
How it was run: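 Male SD rats (200-225 g) castrated under halothane, 14 days recovery, jugular cannulated; basal bleed then single oral dose 5.0, 20, 50 or 100 mg/kg in 0.5% CMC, n = 6/dose; serial plasma LH by coated-tube RIA, detection limit 0.12 mIU/mL; mean ± SEM.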

[13] = target: T2, Gonadotropin-releasing hormone receptor; test: Antagonist activity at rat pituitary GnRH receptor assessed as inhibition of GnRH-stimulated inositol phosphate accumulation; format: functional; details: in the assay text read “recombinant rat” for “rat pituitary”
How it was run: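 Rat receptor functional assay run against 100 nM GnRH; total inositol phosphate accumulation measured; IC50 with Hill coefficient derived.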

[14] = Volume of distribution in Sprague-Dawley rat at 5 mg/kg, iv or 20 mg/kg, po; format: ADME, organism-based; details: in vivo, read-out: Vdss
How it was run: (§2)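 Intact male rats with indwelling jugular vein catheters, recovered overnight; single dose 5 mg/kg i.v. (5 mg/mL in 70% PEG400/30% H2O) or 20 mg/kg p.o. (20 mg/mL suspension in 0.5% CMC). Plasma by C18 HPLC, 50-70% ACN gradient in 10 mM ammonium phosphate pH 7, UV 260 nm; noncompartmental parameters; F = AUCp.o./AUCi.v.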

[15] = target: Platelet-activating factor receptor (Homo sapiens, UniProt P25105); test: Binding affinity to PAF; how it was run: as §1
Platelet-activating factor receptor, sequence (P25105 whole entry): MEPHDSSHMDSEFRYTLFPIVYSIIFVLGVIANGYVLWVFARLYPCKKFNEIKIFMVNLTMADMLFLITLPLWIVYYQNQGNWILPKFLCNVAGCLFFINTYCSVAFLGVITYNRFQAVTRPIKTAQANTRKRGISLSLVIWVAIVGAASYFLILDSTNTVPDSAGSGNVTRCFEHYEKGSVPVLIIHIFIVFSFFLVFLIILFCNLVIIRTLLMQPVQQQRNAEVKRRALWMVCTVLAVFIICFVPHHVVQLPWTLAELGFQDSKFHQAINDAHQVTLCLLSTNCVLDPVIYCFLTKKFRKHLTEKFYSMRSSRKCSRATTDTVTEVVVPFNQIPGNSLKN

[16] = target: 5-hydroxytryptamine receptor 2A (Homo sapiens, UniProt P28223); test: Binding affinity to human 5HT2A receptor; how it was run: as §1
Cytochrome P450 1A2 = Cytochrome P450 1A2 (Homo sapiens, UniProt P05177); test: Inhibition of CYP1A2; format: ADME
Cytochrome P450 1A2, sequence (P05177 whole entry): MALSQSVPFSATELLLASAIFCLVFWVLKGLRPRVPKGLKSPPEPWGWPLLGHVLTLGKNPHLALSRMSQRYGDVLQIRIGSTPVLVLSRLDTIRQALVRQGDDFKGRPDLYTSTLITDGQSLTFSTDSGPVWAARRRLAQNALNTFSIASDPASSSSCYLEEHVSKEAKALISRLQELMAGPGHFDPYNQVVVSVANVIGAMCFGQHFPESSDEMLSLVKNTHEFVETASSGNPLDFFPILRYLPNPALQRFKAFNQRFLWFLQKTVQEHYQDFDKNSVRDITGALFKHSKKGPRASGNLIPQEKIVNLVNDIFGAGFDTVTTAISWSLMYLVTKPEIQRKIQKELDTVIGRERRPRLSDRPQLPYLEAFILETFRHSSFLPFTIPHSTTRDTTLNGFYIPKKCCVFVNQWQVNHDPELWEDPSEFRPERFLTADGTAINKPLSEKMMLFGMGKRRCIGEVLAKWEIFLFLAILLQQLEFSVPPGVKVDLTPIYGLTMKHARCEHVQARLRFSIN

[17] = target: Sodium-dependent noradrenaline transporter (Homo sapiens, UniProt P23975); test: Binding affinity to human NE transporter; how it was run: as §1
[18] = Oral bioavailability in Sprague-Dawley rat at 5 mg/kg, iv and 20 mg/kg, po; format: ADME, organism-based; details: in vivo; how it was run: as §2
[19] = target: Muscarinic acetylcholine receptor M4 (Homo sapiens, UniProt P08173); test: Binding affinity to human M4 receptor; how it was run: as §1
Rattus norvegicus [20] = test: Suppression of testosterone level to below 0.5 ng/mL castrate level for 12 hrs in po dosed gonad intact Sprague-Dawley rat; format: ADME, organism-based; details: in vivo
How it was run: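 Single-housed intact male SD rats (300-325 g), jugular cannulated 3 days prior; basal bleed 7:00-7:30 am, then single oral dose 5.0, 25, 50 or 100 mg/kg in 0.5% CMC suspension, n = 6/dose; serial heparinized plasma; testosterone by coated-tube RIA; castrate level <0.5 ng/mL; mean ± SEM.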

Cytochrome P450 2C19 = Cytochrome P450 2C19 (Homo sapiens, UniProt P33261); test: Inhibition of CYP2C19; format: ADME
Adenosine receptor A3 = Adenosine receptor A3 (Homo sapiens, UniProt P0DMS8); test: Binding affinity to human A3 receptor; how it was run: as §1
Adenosine receptor A3, sequence (P0DMS8 whole entry): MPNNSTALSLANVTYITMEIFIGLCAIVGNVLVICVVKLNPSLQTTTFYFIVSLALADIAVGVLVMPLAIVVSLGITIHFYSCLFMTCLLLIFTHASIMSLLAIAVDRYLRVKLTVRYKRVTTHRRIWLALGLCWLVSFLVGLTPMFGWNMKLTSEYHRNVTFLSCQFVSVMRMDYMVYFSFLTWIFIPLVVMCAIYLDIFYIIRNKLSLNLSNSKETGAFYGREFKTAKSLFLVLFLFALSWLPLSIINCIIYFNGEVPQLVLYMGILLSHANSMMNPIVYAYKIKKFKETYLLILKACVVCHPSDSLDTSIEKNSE

Mu-type opioid receptor = Mu-type opioid receptor (Homo sapiens, UniProt P35372); test: Binding affinity to human mu opiate receptor; how it was run: as §1
Mu-type opioid receptor, sequence (P35372 whole entry): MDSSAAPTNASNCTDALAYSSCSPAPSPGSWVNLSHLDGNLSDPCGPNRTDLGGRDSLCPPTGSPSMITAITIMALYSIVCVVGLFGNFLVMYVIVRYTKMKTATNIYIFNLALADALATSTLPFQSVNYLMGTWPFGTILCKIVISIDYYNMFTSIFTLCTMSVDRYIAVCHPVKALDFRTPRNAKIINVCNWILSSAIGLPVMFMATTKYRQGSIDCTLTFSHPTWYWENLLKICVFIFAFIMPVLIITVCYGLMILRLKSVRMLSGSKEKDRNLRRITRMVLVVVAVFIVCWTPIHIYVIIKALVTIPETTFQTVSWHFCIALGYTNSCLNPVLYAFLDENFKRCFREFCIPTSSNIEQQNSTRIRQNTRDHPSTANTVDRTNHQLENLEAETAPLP

[21] = Half life in Sprague-Dawley rat at 5 mg/kg, iv or 20 mg/kg, po; format: ADME, organism-based; details: in vivo; how it was run: as §2
[22] = target: Sodium-dependent serotonin transporter (Homo sapiens, UniProt P31645); test: Binding affinity to human 5HT transporter; how it was run: as §1
Sodium-dependent serotonin transporter, sequence (P31645 whole entry): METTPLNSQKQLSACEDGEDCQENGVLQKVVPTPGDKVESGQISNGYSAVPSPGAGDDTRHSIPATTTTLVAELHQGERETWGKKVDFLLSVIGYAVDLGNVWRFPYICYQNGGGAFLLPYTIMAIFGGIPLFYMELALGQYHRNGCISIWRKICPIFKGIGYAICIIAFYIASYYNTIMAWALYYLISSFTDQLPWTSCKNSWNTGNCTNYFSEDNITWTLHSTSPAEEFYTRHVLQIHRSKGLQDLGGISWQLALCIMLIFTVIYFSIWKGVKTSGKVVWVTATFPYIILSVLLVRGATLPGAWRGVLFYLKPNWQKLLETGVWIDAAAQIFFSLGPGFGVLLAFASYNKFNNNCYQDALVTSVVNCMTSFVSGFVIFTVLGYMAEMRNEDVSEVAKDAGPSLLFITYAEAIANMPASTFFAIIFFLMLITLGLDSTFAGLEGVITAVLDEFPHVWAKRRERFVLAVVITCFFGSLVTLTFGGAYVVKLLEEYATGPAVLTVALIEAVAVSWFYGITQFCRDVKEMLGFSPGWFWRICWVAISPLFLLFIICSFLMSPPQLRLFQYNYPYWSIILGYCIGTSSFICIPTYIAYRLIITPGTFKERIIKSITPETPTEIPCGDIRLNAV

Cytochrome P450 2D6 = Cytochrome P450 2D6 (Homo sapiens, UniProt P10635); test: Inhibition of CYP2D6; format: ADME
Substance-P receptor = Substance-P receptor (Homo sapiens, UniProt P25103); test: Binding affinity to human NK1 receptor; how it was run: as §1
Substance-P receptor, sequence (P25103 whole entry): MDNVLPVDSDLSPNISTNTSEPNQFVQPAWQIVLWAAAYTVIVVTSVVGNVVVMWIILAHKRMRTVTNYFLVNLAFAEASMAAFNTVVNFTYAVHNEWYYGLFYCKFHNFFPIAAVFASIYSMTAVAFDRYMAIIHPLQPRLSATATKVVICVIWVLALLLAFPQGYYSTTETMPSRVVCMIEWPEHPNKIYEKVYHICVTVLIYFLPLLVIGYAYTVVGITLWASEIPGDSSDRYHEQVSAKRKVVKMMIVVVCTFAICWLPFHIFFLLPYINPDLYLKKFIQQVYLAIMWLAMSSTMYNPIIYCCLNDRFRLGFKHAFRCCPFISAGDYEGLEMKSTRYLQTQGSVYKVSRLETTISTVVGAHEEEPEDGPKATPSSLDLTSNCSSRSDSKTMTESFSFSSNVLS

[23] = Clearance in Sprague-Dawley rat at 5 mg/kg, iv or 20 mg/kg, po; format: ADME, organism-based; details: in vivo; how it was run: as §2

A Ki [1] of 1.8 µM, a Ki (Histamine H2 receptor) of 1.22 µM and a Ki (D(4) dopamine receptor) of 2.51 µM were found for `COc1nc(NCCCN2CCOCC2)nc(OC)c1NC(=O)c1ccc(Oc2cc3c(cc2C)CCC3(C)C)o1` in this work. It also gave a Ki [2] of 0.145 µM, a Ki [3] of 3.71 µM and a Ki [4] of 0.37 µM. It also gave a Ki [5] of 0.964 µM, a Ki [6] of 1.75 µM and an IC50 (Cytochrome P450 3A4) greater than 30 µM. The Ki [7] was 1.96 µM, the IC50 [8] was 6.3 µM and the Ki (D(3) dopamine receptor) was 1.18 µM. The IC50 (Cytochrome P450 2C9) was 3 µM, the Ki [9] was 4.12 µM and the Ki [10] was 0.0004 µM. For the same molecule, the Ki (D(1A) dopamine receptor) was 1.62 µM, the Ki [11] was 0.145 µM and the Activity (Rattus norvegicus [12]) was “Dose-dependent effect”. It also gave an IC50 [13] of 0.0088 µM, a Vd [14] of 1.1 L/kg and a Ki [15] of 1.06 µM. It also gave a Ki [16] of 0.583 µM, an IC50 (Cytochrome P450 1A2) greater than 30 µM and a Ki [17] of 5.09 µM. The bioavailability [18] was 26%, the Ki [19] was 3.68 µM and the Activity (Rattus norvegicus [20]) was “Dose-dependent effect”. For the same molecule, the IC50 (Cytochrome P450 2C19) was greater than 30 µM, the Ki (Adenosine receptor A3) was 0.628 µM and the Ki (Mu-type opioid receptor) was 1.4 µM. The half-life [21] was 5.1 h, the Ki [22] was 1.43 µM and the IC50 (Cytochrome P450 2D6) was greater than 30 µM. It also gave a Ki (Substance-P receptor) of 1.25 µM and a clearance [23] of 5.5 mL/min/kg.
